This note sets out measurements from ChEMBL document CHEMBL3272264, “(+)- and (-)-3-Methoxycyproheptadine. A comparative evaluation of the antiserotonin, antihistaminic, anticholinergic, and orexigenic properties with cyproheptadine” (1977).

What all share (assay type): functional
For assay [1], the system named is Felis catus. The assay can be described thus: Orexigenic activity in cat assessed as food consumption at 0.0312 mg/kg, po (reference value: 126 +/- 26 to 155 +/- 33 g).
In assay [2] the test system is Felis catus. The assay can be described thus: Orexigenic activity in cat assessed as food consumption at 0.25 mg/kg, po (reference value: 118 +/- 52 to 143 +/- 37 g).
Assay [3] relates to Felis catus. Kind of assay: Orexigenic activity in cat assessed as food consumption at 0. 0312 mg/kg, po (reference value: 107 +/- 29 to 146 +/- 24 g).
Assay [4] concerns Felis catus. Kind of assay: Orexigenic activity in cat assessed as food consumption at 0. 25 mg/kg, po (reference value: 119 +/- 39 to 155 +/- 34 g).
The subject of assay [5] is Felis catus. The assay can be described thus: Orexigenic activity in cat assessed as food consumption at 0. 0312 mg/kg, po (reference value: 126 +/- 34 to 150 +/- 52 g).
The test system of assay [6] is Felis catus. The assay can be described thus: Orexigenic activity in cat assessed as food consumption at 0. 25 mg/kg, po (reference value: 114 +/- 25 to 147 +/- 42 g).
Assay [7] concerns Rattus norvegicus. The assay can be described thus: Antiserotonin activity against po dosed Sprague-Dawley rat assessed as inhibition of serotonin-induced edema of right hind paw compound administered 1 hr prior to serotonin challenge. The method, boiled down:
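Male rats, 140-210 g, dosed orally 1 h before 5 µg serotonin (base) into the right hind paw; saline (0.05 mL) into the left paw. Feet removed and weighed 30 min later; percent inhibition of serotonin weight gain versus saline paw. Doses 0.156-80 mg/kg, 4-16 rats per dose. ED50 from log-dose regression.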

Assay [8] concerns Cavia porcellus. The assay can be described thus: Antihistaminic activity against ip dosed Duncan-Harley guinea pig assessed as inhibition of histamine aerosol-induced bronchoconstriction compound administered 30 mins prior to histamine challenge. The method, boiled down:
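Guinea pigs of either sex, 200-300 g. Compound given ip as a suspension in 1% methylcellulose. 30 min later, 3-min exposure to histamine aerosol (0.5% base) in individual chambers, then 10 min observation. Dose range 0.031-6.25 mg/kg, 3-4 levels, 5-10 animals per level. ED50 is the dose protecting 50% from bronchoconstriction death, from log-dose regression.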

The subject of assay [9] is Mus musculus. The assay can be described thus: Anticholinergic activity in po dosed CF-1 mouse assessed as dose required to increase pupil diameter to 1.5 micrometer after 1 hr. An outline of the steps: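 Female CF-1 mice dosed orally, five dose levels, ten mice per dose. Pupil diameter measured with an ocular micrometer 1 h after dosing. ED1.5 is the dose raising pupil diameter to 1.5 micrometer units, derived by regression of response on log dose (Finney).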

Assay [10] deals with Felis catus. The assay can be described thus: Orexigenic activity in cat assessed as food consumption at 0. 25 mg/kg, po (reference value: 179 +/- 31 g).

Structures are written as SMILES.

Consider `COc1ccc2c(c1)C(=C1CCN(C)CC1)c1ccccc1C=C2`, for which the Activity in assay [1] was 110 g; in [2], 143 g; in assay [3] it was 115 g; in assay [4], 140 g; in assay [5], 131 g; in assay [6], 134 g.
By ED50 is commonly meant the midpoint of the dose-response relation. For the compound `CN1CCC(=C2c3ccccc3C=Cc3ccccc32)CC1` [CYPROHEPTADINE], the ED50 in assay [7] was 0.24 mg/kg; in [8] it was 0.077 mg/kg. The ED in assay [9] is 6 mg/kg. For the same compound, the Activity in assay [10] was determined as 220 g.
